Source: publication PMC4019989 (Clinical cancer research : an official journal of the …, 2009)

Key:
[1] = tested on: patients with relapsed or refractory hematologic malignancies; test: Phase 1 dose escalation: adverse events, DLT, MTD; type: in vivo
Plasma pharmacokinetics = type: in vivo, human; conditions: for AUCinf, Mean: included C0; for AUClast, Mean: includes C0; for half-life / C0 / Cmax / Tmax / clearance: human, plasma, iv
Outline: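 Drug went in as an i.v. push over 1–2 min. Cycle 1 blood was drawn predose and at 5, 15, 30 min and 1, 2, 4 h postdose, plus predose and 30 min postdose on cycle 1 day 5 and day 1 of cycles 2 and 3. Plasma was assayed by validated LC/MS (lower limit of detection 0.10 μg/mL). Parameters came from pharmacokinetic analysis and modelling.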

[2] = tested on: 20S chymotrypsin-like proteasome activity; type: in vivo, human
Outline: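 Chymotrypsin-like proteasome activity in patient whole blood and PBMCs, read with a fluorogenic substrate. Samples: cycle 1 day 1 predose, 1 and 24 h postdose; predose and 1 h postdose on cycle 1 day 5 and day 1 of cycles 2 and 3. Dosing was i.v. push days 1–5 with 9-d rest. Percent activity is each sample's specific activity relative to cycle 1 day 1 predose. Mean ± SEM.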

[3] = preclinical studies; cited from earlier work
[4] = All patients (N = 29), all dose cohorts
[5] = 11 mg/m^2 i.v. push, n = 2, plasma
[6] = 15 mg/m^2 i.v. push, n = 5, plasma
[7] = 20 mg/m^2 i.v. push, n = 4, plasma

CC(C)C[C@H](NC(=O)[C@H](CCc1ccccc1)NC(=O)CN1CCOCC1)C(=O)N[C@@H](Cc1ccccc1)C(=O)N[C@@H](CC(C)C)C(=O)[C@@]1(C)CO1 [carfilzomib]
7050 mL/min: clearance (Plasma pharmacokinetics; 15 mg/m2)
9 min: Tmax (Plasma pharmacokinetics; 11 mg/m2)
> 90%: Proteasome inhibition after the fifth consecutive day of dosing ([2]; whole blood and PBMCs, highest dose groups, 1 h after the fifth dose)
14%: Patients who discontinued study treatment due to adverse events ([1]; Four of the 29 patients)
4,457 ng·mL/h: AUClast, Mean (Plasma pharmacokinetics; [5])
generally returned to baseline: Recovery of proteasome activity in PBMCs ([2]; during the 9-day rest period)
9,760 g·mL/h: AUCinf, Mean (Plasma pharmacokinetics; [6])
0.762 µg/mL: C0 (Plasma pharmacokinetics; 11 mg/m2)
29 (100) n (%): Adverse event Any, All Grades [1, 4]
17%: Incidence of anemia ([1]; across all cohorts, five patients, doses 1.2 to 15 mg/m^2)
14 (48) n (%): Grade 3 and 4 adverse events: Any, Grades 3-4 ([1]; All patients (N = 29), Table 4) | Adverse event Fatigue, All Grades ([1]; human, in vivo) | Adverse event Nausea, All Grades ([1]; human, in vivo)
only partially recovered: Recovery of proteasome activity in whole blood ([2]; during the 9-day rest period)
5.45 µg/mL: C0 (Plasma pharmacokinetics; 20 mg/m2)
7 (24) n (%): Adverse event Diarrhea, Grade 1 [1, 4] | Adverse event Headache, All Grades ([1]; human, in vivo) | Adverse event Headache, Grade 1 ([1]; human, in vivo) | Adverse event Peripheral edema, All Grades ([1]; human, in vivo) | Adverse event Peripheral edema, Grade 1 ([1]; human, in vivo)
6 (21) n (%): Adverse event Constipation, All Grades [1, 4] | Adverse event Dyspnea, Grade 1 ([1]; human, in vivo) | Adverse event Exertional dyspnea, All Grades ([1]; human, in vivo) | Adverse event Exertional dyspnea, Grade 1 ([1]; human, in vivo) | Adverse event Paresthesia, All Grades ([1]; human, in vivo)
2.12 µg/mL: C0 (Plasma pharmacokinetics; 15 mg/m2)
> 75%: Proteasome inhibition after a single dose ([2]; whole blood and PBMCs, dose levels of 15 mg/m^2 and higher, 1 hour after dosing on day 1)
10 (35) n (%): Adverse event Diarrhea, All Grades [1, 4] | Adverse event Fatigue, Grade 1 ([1]; human, in vivo)
6 min: Tmax (Plasma pharmacokinetics; 20 mg/m2)
2 (7) n (%): Adverse event Paresthesia, Grade 2 ([1]; human, in vivo)
5 (17) n (%): Adverse event Constipation, Grade 1 [1, 4] | Adverse event Pyrexia, Grade 1 [1, 4] | Adverse event Hypoesthesia, Grade 1 ([1]; human, in vivo)
5.8 min: Tmax (Plasma pharmacokinetics; 15 mg/m2)
17.1 min: half-life (Plasma pharmacokinetics; 20 mg/m2)
4,463 g·mL/h: AUCinf, Mean (Plasma pharmacokinetics; [5])
higher than liver blood flow: clearance (in words) (Plasma pharmacokinetics; patients, i.v. push)
23,123 ng·mL/h: AUClast, Mean (Plasma pharmacokinetics; [7])
9,728 ng·mL/h: AUClast, Mean (Plasma pharmacokinetics; [6])
0.683 µg/mL: Cmax (Plasma pharmacokinetics; 20 mg/m2)
25.3 min: half-life (Plasma pharmacokinetics; 11 mg/m2)
1 (3) n (%): Grade 3 and 4 adverse events: ALT increased, Grades 3-4 ([1]; All patients (N = 29), Table 4) | Grade 3 and 4 adverse events: AST increased, Grade 3 ([1]; All patients (N = 29), Table 4) | Grade 3 and 4 adverse events: AST increased, Grades 3-4 ([1]; All patients (N = 29), Table 4) | Grade 3 and 4 adverse events: Abdominal pain, Grade 3 ([1]; All patients (N = 29), Table 4) | Grade 3 and 4 adverse events: Abdominal pain, Grades 3-4 ([1]; All patients (N = 29), Table 4) | Grade 3 and 4 adverse events: Anemia, Grades 3-4 ([1]; All patients (N = 29), Table 4) | Grade 3 and 4 adverse events: Chills, Grade 3 ([1]; All patients (N = 29), Table 4) | Grade 3 and 4 adverse events: Chills, Grades 3-4 ([1]; All patients (N = 29), Table 4) | Grade 3 and 4 adverse events: Disease progression, Grade 3 ([1]; All patients (N = 29), Table 4) | Grade 3 and 4 adverse events: Disease progression, Grades 3-4 ([1]; All patients (N = 29), Table 4) | Grade 3 and 4 adverse events: Hyperglycemia, Grade 3 ([1]; All patients (N = 29), Table 4) | Grade 3 and 4 adverse events: Hyperglycemia, Grades 3-4 ([1]; All patients (N = 29), Table 4) | Grade 3 and 4 adverse events: Neutropenia, Grade 3 ([1]; All patients (N = 29), Table 4) | Grade 3 and 4 adverse events: Neutropenia, Grades 3-4 ([1]; All patients (N = 29), Table 4) | Grade 3 and 4 adverse events: Pain, Grade 3 ([1]; All patients (N = 29), Table 4) | Grade 3 and 4 adverse events: Pain, Grades 3-4 ([1]; All patients (N = 29), Table 4) | Grade 3 and 4 adverse events: Skin infection, Grade 3 ([1]; All patients (N = 29), Table 4) | Grade 3 and 4 adverse events: Skin infection, Grades 3-4 ([1]; All patients (N = 29), Table 4) | Grade 3 and 4 adverse events: Syncope, Grade 3 ([1]; All patients (N = 29), Table 4) | Grade 3 and 4 adverse events: Syncope, Grades 3-4 ([1]; All patients (N = 29), Table 4) | Adverse event Constipation, Grade 2 [1, 4] | Adverse event Dyspnea, Grade 3 ([1]; human, in vivo) | Adverse event Dyspnea, Grade 4 ([1]; human, in vivo) | Adverse event Fatigue, Grade 3 ([1]; human, in vivo) | Grade 3 and 4 adverse events: ALT increased, Grade 3 ([1]; human, in vivo) | Grade 3 and 4 adverse events: Acute bronchitis, Grade 3 ([1]; human, in vivo) | Grade 3 and 4 adverse events: Acute bronchitis, Grades 3-4 ([1]; human, in vivo) | Grade 3 and 4 adverse events: Alkaline phosphatase increased, Grade 3 ([1]; human, in vivo) | Grade 3 and 4 adverse events: Alkaline phosphatase increased, Grades 3-4 ([1]; human, in vivo) | Grade 3 and 4 adverse events: Anemia, Grade 3 ([1]; human, in vivo) | Grade 3 and 4 adverse events: Dyspnea, Grade 3 ([1]; human, in vivo) | Grade 3 and 4 adverse events: Dyspnea, Grade 4 ([1]; human, in vivo) | Grade 3 and 4 adverse events: Fatigue, Grade 3 ([1]; human, in vivo) | Grade 3 and 4 adverse events: Fatigue, Grades 3-4 ([1]; human, in vivo) | Grade 3 and 4 adverse events: Febrile neutropenia, Grade 3 ([1]; human, in vivo) | Grade 3 and 4 adverse events: Febrile neutropenia, Grades 3-4 ([1]; human, in vivo) | Grade 3 and 4 adverse events: Gastrointestinal hemorrhage, Grade 3 ([1]; human, in vivo) | Grade 3 and 4 adverse events: Gastrointestinal hemorrhage, Grades 3-4 ([1]; human, in vivo) | Grade 3 and 4 adverse events: Hemoglobin decreased, Grade 3 ([1]; human, in vivo) | Grade 3 and 4 adverse events: Hemoglobin decreased, Grades 3-4 ([1]; human, in vivo)
≤ 1 h: Time for serum concentrations to approach the limit of assay detection [3]
11 (38) n (%): Grade 3 and 4 adverse events: Any, Grade 3 ([1]; All patients (N = 29), Table 4) | Adverse event Any, Grade 2 [1, 4] | Adverse event Any, Grade 3 [1, 4] | Adverse event Nausea, Grade 1 ([1]; human, in vivo)
4 (14) n (%): Adverse event Any, Grade 1 [1, 4] | Adverse event Paresthesia, Grade 1 ([1]; human, in vivo)
3 (10) n (%): Adverse event Any, Grade 4 [1, 4] | Adverse event Diarrhea, Grade 2 [1, 4] | Adverse event Pyrexia, Grade 2 [1, 4] | Adverse event Fatigue, Grade 2 ([1]; human, in vivo) | Adverse event Hypoesthesia, Grade 2 ([1]; human, in vivo) | Adverse event Nausea, Grade 2 ([1]; human, in vivo)
28.9 min: half-life (Plasma pharmacokinetics; 15 mg/m2)
23,660 g·mL/h: AUCinf, Mean (Plasma pharmacokinetics; [7])
0.326 µg/mL: Cmax (Plasma pharmacokinetics; 15 mg/m2)
0 (0) n (%): Grade 3 and 4 adverse events: AST increased, Grade 4 ([1]; All patients (N = 29), Table 4) | Grade 3 and 4 adverse events: Abdominal pain, Grade 4 ([1]; All patients (N = 29), Table 4) | Grade 3 and 4 adverse events: Chills, Grade 4 ([1]; All patients (N = 29), Table 4) | Grade 3 and 4 adverse events: Disease progression, Grade 4 ([1]; All patients (N = 29), Table 4) | Grade 3 and 4 adverse events: Hyperglycemia, Grade 4 ([1]; All patients (N = 29), Table 4) | Grade 3 and 4 adverse events: Neutropenia, Grade 4 ([1]; All patients (N = 29), Table 4) | Grade 3 and 4 adverse events: Pain, Grade 4 ([1]; All patients (N = 29), Table 4) | Grade 3 and 4 adverse events: Skin infection, Grade 4 ([1]; All patients (N = 29), Table 4) | Grade 3 and 4 adverse events: Syncope, Grade 4 ([1]; All patients (N = 29), Table 4) | Grade 3 and 4 adverse events: Thrombocytopenia, Grade 3 ([1]; All patients (N = 29), Table 4) | Adverse event Constipation, Grade 3 [1, 4] | Adverse event Constipation, Grade 4 [1, 4] | Adverse event Cough, Grade 2 [1, 4] | Adverse event Cough, Grade 3 [1, 4] | Adverse event Cough, Grade 4 [1, 4] | Adverse event Diarrhea, Grade 3 [1, 4] | Adverse event Diarrhea, Grade 4 [1, 4] | Adverse event Pyrexia, Grade 3 [1, 4] | Adverse event Pyrexia, Grade 4 [1, 4] | Adverse event Dyspnea, Grade 2 ([1]; human, in vivo) | Adverse event Exertional dyspnea, Grade 2 ([1]; human, in vivo) | Adverse event Exertional dyspnea, Grade 3 ([1]; human, in vivo) | Adverse event Exertional dyspnea, Grade 4 ([1]; human, in vivo) | Adverse event Fatigue, Grade 4 ([1]; human, in vivo) | Adverse event Headache, Grade 2 ([1]; human, in vivo) | Adverse event Headache, Grade 3 ([1]; human, in vivo) | Adverse event Headache, Grade 4 ([1]; human, in vivo) | Adverse event Hypoesthesia, Grade 3 ([1]; human, in vivo) | Adverse event Hypoesthesia, Grade 4 ([1]; human, in vivo) | Adverse event Nausea, Grade 3 ([1]; human, in vivo) | Adverse event Nausea, Grade 4 ([1]; human, in vivo) | Adverse event Paresthesia, Grade 3 ([1]; human, in vivo) | Adverse event Paresthesia, Grade 4 ([1]; human, in vivo) | Adverse event Peripheral edema, Grade 2 ([1]; human, in vivo) | Adverse event Peripheral edema, Grade 3 ([1]; human, in vivo) | Adverse event Peripheral edema, Grade 4 ([1]; human, in vivo) | Grade 3 and 4 adverse events: ALT increased, Grade 4 ([1]; human, in vivo) | Grade 3 and 4 adverse events: Acute bronchitis, Grade 4 ([1]; human, in vivo) | Grade 3 and 4 adverse events: Alkaline phosphatase increased, Grade 4 ([1]; human, in vivo) | Grade 3 and 4 adverse events: Anemia, Grade 4 ([1]; human, in vivo) | Grade 3 and 4 adverse events: Fatigue, Grade 4 ([1]; human, in vivo) | Grade 3 and 4 adverse events: Febrile neutropenia, Grade 4 ([1]; human, in vivo) | Grade 3 and 4 adverse events: Gastrointestinal hemorrhage, Grade 4 ([1]; human, in vivo) | Grade 3 and 4 adverse events: Hemoglobin decreased, Grade 4 ([1]; human, in vivo)
5060 mL/min: clearance (Plasma pharmacokinetics; 11 mg/m2)
4130 mL/min: clearance (Plasma pharmacokinetics; 20 mg/m2)
0.0902 µg/mL: Cmax (Plasma pharmacokinetics; 11 mg/m2)
8 (28) n (%): Adverse event Cough, All Grades [1, 4] | Adverse event Cough, Grade 1 [1, 4] | Adverse event Dyspnea, All Grades ([1]; human, in vivo) | Adverse event Hypoesthesia, All Grades ([1]; human, in vivo) | Adverse event Pyrexia, All Grades ([1]; human, in vivo)
three: Patients with grade 2 anemia ([1]; across all cohorts)
No DLTs were observed: DLTs in the initial seven dose cohorts ([1]; in vivo)
< 30 min: half-life (Plasma pharmacokinetics)
15 mg/m^2: maximum tolerated dose (MTD) ([1]; i.v. push on 5 consecutive days within 14-day cycles)
